Consider 3 compounds from paper PMC4203513 (Autophagy, 2014).

“Also recorded” adds a separate entry of the source. Where two headings read alike, the source gives them in different places.

One data set has as its system newly diagnosed GB. The note with it: radiation and carmustine with or without CQ; cited from earlier work.
Data set [1] deals with patients with newly diagnosed glioblastoma. The data set is classed as in vivo, human.
For data set [2] the test system is unchanged. Nature of the data set: Phase II adverse events related to study drug. It is filed as in vivo, human.
The test system of data set [3] is autophagic vacuoles in peripheral blood mononuclear cells. In words: Electron microscopy scoring of autophagic vacuoles in PBMC. The data set is classed as in vivo, human. The procedure, abridged: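 PBMC were fixed in 2% glutaraldehyde and held at 4 °C. Micrographs at 10,000–12,000× covered 20–25 mononuclear cells per sample, from multiple fields. Two blinded scorers counted AV by morphological criteria, excluding mitochondria-like structures, and their counts were averaged. A mixed-effects model used time (baseline, week 3, week 9) and a random subject effect.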

The nature of data set [4]: Population pharmacokinetics of HCQ in whole blood. The data set is classed as in vivo, human.
The test system of data set [5] is autophagic vacuoles in peripheral blood mononuclear cells. Nature of the data set: PK-PD analysis. Conditions: at 9 wk. The data set is classed as in vivo, human.
Data set [6] deals with newly diagnosed glioblastoma. Conditions: phase III trial, RT plus concomitant and adjuvant TMZ; cited from earlier work.
The mark [7] stands for this setting: HCQ 800 mg/d with RT + TMZ, during chemoradiation.
The mark [8] stands for this setting: phase II, n = 76, HCQ + RT + TMZ.

For `CCN(CC)CCCC(C)Nc1ccnc2cc(Cl)ccc12` (stereo not shown) [CQ, Chloroquine], in the data set with newly diagnosed GB, the median overall survival result is on record as “trend toward increased median overall survival”.

On to `CCN(CCO)CCCC(C)Nc1ccnc2cc(Cl)ccc12` (stereo not shown) [HCQ, hydroxychloroquine], for which the “dose-limiting toxicities (DLTs)” value in data set [1] (HCQ 200 mg/d with RT + TMZ) is “no dose-limiting toxicities”. The “dose-limiting toxicities (DLTs)” value in data set [1] (HCQ 400 mg/d with RT + TMZ) is recorded as “no dose-limiting toxicities; also recorded: no further DLTs were observed”. In addition, the “dose-limiting toxicities (DLTs)” value in data set [1] (HCQ 600 mg/d with RT + TMZ, 3 patients) is “no DLTs”. Also, in data set [1] (HCQ 800 mg/d with RT + TMZ), the dose-limiting toxicity result is “early and severe myelosuppression; also recorded: dose-limiting myelosuppression”; the “subjects with Grade 3 and 4 neutropenia and thrombocytopenia” value is 3/3. In addition, in data set [1] (setting [7]), the “patients with grade 4 neutropenia” value is 2/3 and the “patients with grade 4 thrombocytopenia” value is 3/3. In addition, the “other grade 2 toxicities common to all dose levels” value in data set [1] (HCQ 200 to 800 mg/d with RT + TMZ) is “nausea, fatigue, constipation, and diarrhea”. Besides, the “maximum tolerated dose (MTD) of HCQ” value in data set [1] (oral daily, in combination with RT and concurrent and adjuvant TMZ) was determined as 600 mg/day. Moreover, the “patients off treatment due to toxicity” value in data set [2] (phase I and II patients, RT + TMZ + HCQ) is on record as 3%. Besides, in data set [2] (setting [8]), the “Abdominal pain, Grade 3” value is listed as 1 (1) number of patients (%); the “Abdominal pain, Total (grade 3 and 4)” value is recorded as 1 (1) number of patients (%); the “Alanine aminotransferase increased, Grade 3” value is on record as 2 (3) number of patients (%); the “Alanine aminotransferase increased, Total (grade 3 and 4)” value is reported as 2 (3) number of patients (%). In addition, in data set [2] (setting [8]), the “Blood bilirubin increased, Total (grade 3 and 4)” value is 1 (1) number of patients (%); the “Constipation, Grade 4” value is listed as 1 (1) number of patients (%); the “Constipation, Total (grade 3 and 4)” value was 1 (1) number of patients (%); the “Eye disorders, Grade 3” value is listed as 1 (1) number of patients (%). Further, in data set [2] (setting [8]), the “Eye disorders, Total (grade 3 and 4)” value is 1 (1) number of patients (%); the “Fatigue, Grade 3” value is listed as 1 (1) number of patients (%); the “Fatigue, Total (grade 3 and 4)” value is given as 1 (1) number of patients (%); the “Neutrophil count decreased, Grade 3” value is listed as 3 (4) number of patients (%). In data set [3] (all patients (n = 40), P = 0.041), the “increase in mean autophagic vacuole count (mixed-effects model)” value was determined as 0.075 per wk. For the same compound, in data set [3] (one patient, 800 mg HCQ cohort), the “treatment-associated increase in AV diameter” value worked out at 2.5 fold, the “treatment-associated increase in AV perimeter” value was 10 fold and the “treatment-associated increase in percent of cytoplasm involved by AV” value amounted to 9 fold. The “relationship of HCQ exposure / whole blood concentration to dose” value in data set [4] (HCQ 200 to 800 mg/d) was “dose-proportional relationship; also recorded: dose-proportional and sustained exposure”. In addition, in data set [4] (groups of patients receiving the same dose), the “time-dependent trend of HCQ concentrations in whole blood” value was “did not show a significant time-dependent trend”. Also, the “mean tlag (individual estimates)” value in data set [4] (individual PK parameter estimates derived from the population model, range 0.97 to 1.25) is listed as 1.06 h. Further, the “mean V/F (individual estimates)” value in data set [4] (individual PK parameter estimates derived from the population model, range 26 to 5483) was 483.96 L. The “V2/F (individual estimates)” value in data set [4] (individual PK parameter estimates derived from the population model, range 558 to 2208) is given as 963 L. Moreover, the “PK-PD correlation in PBMC” value in data set [5] was “not significant”.

With `Cn1nnc2c(C(N)=O)ncn2c1=O` [TMZ, temozolomide], the “failure rate (death)” value in data set [6] was 0.6 per person-year of follow-up.
